Experiment [1] deals with Blumeria graminis f. sp. tritici. As to the kind of experiment: Inhibition of Blumeria graminis f. sp. Tritici cytochrome bc1 complex inoculated in wheat plant assessed as lowest drug concentration required to control 100% disease applied to leaf 1 hr prior inoculation measured after 6 to 9 days. A digest of the protocol: (§1)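 Spray solutions were made up in reverse osmosis water immediately before use, with Tween 20 at 0.05% by volume final to improve deposit retention. Concentrations tested were 100, 50, 25, 10, 5 and 1 ppm. The breakpoint is the lowest of these six concentrations giving 100% disease control, converted to molar units. Azoxystrobin served as the standard.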

Another experiment relates to Plasmopara viticola. As to the kind of experiment: Inhibition of Plasmopara viticola cytochrome bc1 complex inoculated in vine plant assessed as lowest drug concentration required to control 100% disease applied to leaf 1 hr prior inoculation measured after 6 to 9 days. The method, boiled down:
as §1

In a further experiment the test system is Puccinia triticina. As to the kind of experiment: Inhibition of Puccinia triticina cytochrome bc1 complex inoculated in wheat plant assessed as lowest drug concentration required to control 100% disease applied to leaf 1 hr prior inoculation measured after 6 to 9 days. A digest of the protocol: as §1
The next experiment relates to Phytophthora infestans. As to the kind of experiment: Inhibition of Phytophthora infestans cytochrome bc1 complex inoculated in tomato plant assessed as lowest drug concentration required to control 100% disease applied to leaf 1 hr prior inoculation measured after 6 to 9 days. The method, boiled down: as §1
The subject of experiment [2] is Mycosphaerella graminicola. As to the kind of experiment: Inhibition of Mycosphaerella graminicola cytochrome bc1 complex inoculated in wheat plant assessed as lowest drug concentration required to control 100% disease applied to leaf 1 hr prior inoculation measured after 6 to 9 days. The method, boiled down: as §1
The nature of experiment [3]: (§2) Inhibition of cytochrome bc1 complex in bovine heart mitochondria by NADH oxidase assay. On the set-up: species or system Bos taurus. The method, boiled down:
(§3)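 Microtitre-plate assay with beef heart mitochondria at a final 68.8 μg/ml in pH 8.0 phosphate buffer. Compounds were diluted in DMSO (2% final) from a top final concentration of 20 ppm. Plates were preincubated 15 min at room temperature, then NADH was added in pH 8.0 phosphate buffer to a final 200 ppm.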

A further experiment is filed under the species Bos taurus. The description is as §2. A digest of the protocol: as §3

What is called IC50 is the concentration that inhibits the measured activity by half. Higher therefore signals a need for much substance.

Calls of active or inactive are those of the source. The calls are words filed in the database; no cut-off is given here. A value given as a limit tells only on which side of the number the result lay.

Turning to `CO/C=C(/C(=O)OC)c1ccccc1Oc1cc(Oc2ccccc2C#N)ncn1` [AZOXYSTROBIN], the Activity (in experiment [1]; in the experiment with Plasmopara viticola; in the experiment with Puccinia triticina; in the experiment on Phytophthora infestans; in experiment [2]) was less than 1.8 µM each time. Further, the half-inhibitory concentration (IC50) in experiment [3] stood at 120 nM.

`CCc1ccc(Cc2ccc(C(=O)N/C=C\CCCC(=O)NCC(=O)OC)cc2)cc1`: the IC50 in experiment [3] worked out at 16 nM.

On to `CCCCCCCCCCCCC(=O)N/C=C\CCCC(=O)NCC(=O)OC`, for which the Activity in the experiment with Plasmopara viticola was greater than 100 µM. For the same molecule, the IC50 in experiment [3] came out at 24 nM.

In turn, `COC(=O)CNC(=O)CCC/C=C\NC(=O)c1ccc(Cc2ccc(I)cc2)cc1` displayed an IC50 in experiment [3] of 18 nM.

`CCCCCCOc1ccc(C(=O)N/C=C\CCCC(=O)NCC(=O)OC)cc1`: the Activity with Plasmopara viticola is greater than 100 µM. In experiment [3], this molecule yielded an IC50 of 21 nM.

In experiment [3], `CCc1ccc(Oc2ccc(C(=O)N[C@H]3C[C@H]3CCC(=O)NCC(=O)OC)cc2)cc1` gave an IC50 of 900 nM.

With `C/C=C(C)/C=C/C=C/[C@H](OC)[C@@H](C)[C@@H](OC)[C@@H](C)CCc1oc2c(O)c(OC)cc(OC)c2c(=O)c1C` [STIGMATELLIN], the Activity was greater than 180 µM in experiment [1]; 180 µM in the experiment on Plasmopara viticola; greater than 180 µM in the experiment on Puccinia triticina; greater than 180 µM in the experiment on Phytophthora infestans; greater than 180 µM in experiment [2]. This molecule displayed an IC50 in experiment [3] of 81 nM.

For `COC(=O)CNC(=O)CCC/C=C\NC(=O)c1ccc(Cc2ccc(Br)cc2)cc1`, the Activity in the experiment on Plasmopara viticola came out at 10 µM. For the same molecule, half-maximal inhibition in experiment [3] (IC50) was put at 17 nM.

Consider `COC(=O)CNC(=O)/C=C\C/C=C\NC(=O)/C=C(C)/C=C/[C@H](C)[C@H](OC)[C@H](C)[C@H](/C=C/c1ccccc1)OC` [CROCACIN A], for which the Activity in experiment [1] was greater than 180 µM; with Plasmopara viticola it was 45 µM; in the experiment on Puccinia triticina, 45 µM; in the experiment with Phytophthora infestans it was greater than 180 µM; in experiment [2] it was greater than 180 µM. In experiment [3], this molecule yielded an IC50 of 56 nM.

Turning to `COC(=O)CNC(=O)CCCc1ccccc1NC(=O)CCCCCCCCCc1ccccc1`, the outcome in the experiment listed under Bos taurus was inactive.

In experiment [3], `CCc1ccc(Cc2ccc(Cn3c(=O)oc4ccc(OCC(=O)OC)cc43)cc2)cc1` had an IC50 of 45 nM.

In turn, `CCc1ccc(Oc2ccc(C(=O)NCCOCC(=O)NCC(=O)OC)cc2)cc1` registered an IC50 in experiment [3] of 230 nM.

In experiment [3], `CCc1ccc(Oc2ccc(C(=O)NCCCCC(=O)NCC(=O)OC)cc2)cc1` had an IC50 of 400 nM.

In experiment [3], `COC(=O)COc1ccc2oc(=O)n(Cc3ccc(Cc4ccc(I)cc4)cc3)c2c1` registered an IC50 of 75 nM.

With `COC(=O)CNC(=O)CCC/C=C\NC(=O)/C=C(C)/C=C/[C@H](C)[C@H](OC)[C@H](C)[C@H](/C=C/c1ccccc1)OC` [CROCACIN D], the Activity in experiment [1] was greater than 180 µM; in the experiment on Plasmopara viticola, 25 µM; in the experiment with Puccinia triticina it was 9 µM; in the experiment with Phytophthora infestans, 45 µM; in experiment [2], 45 µM. The midpoint of inhibition in experiment [3], the IC50, lay at 36 nM.

On to `CCc1ccc(Cc2ccc(Cn3c(=O)oc4ccc(NCC(=O)OC)cc43)cc2)cc1`, for which, in the experiment filed under Bos taurus, the result was inactive.

With `CCOc1ccc(Cc2ccc(C(=O)N/C=C\CCCC(=O)NCC(=O)OC)cc2)cc1`, the Activity in the experiment with Plasmopara viticola was determined as 25 µM. In experiment [3], this molecule gave an IC50 of 9 nM.

As for `CCc1ccc(Oc2ccc(Cn3c(=O)oc4ccc(OCC(=O)OC)cc43)cc2)cc1`, it took 140 nM to reach half-maximal inhibition in experiment [3] (IC50).

Values taken from ChEMBL document CHEMBL1140211, “The role of molecular modeling in the design of analogues of the fungicidal natural products crocacins A and D” (Bioorg Med Chem, 2008).
